OX1R antag-1: OX1R (HCRTR1) antagonists, primary screen, fluorescence, CHO/OX1R cells, Fluo-8 calcium, orexin A; Orexin/Hypocretin receptor type 1 (Homo sapiens), O43613; Fluo-8 calcium fluorescence; inhibition, % at 5 µM; hit rate 0.43% among 330,000;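 active = inhibition above its plate's threshold, mean inhibition of all tested compounds on the plate plus 3 SD, cut at about 37% in these data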
GPR7 antagonist: GPR7 receptor antagonists, primary screen, cell-based, fluorescence, single concentration. Neuropeptides B/W receptor type 1 (Homo sapiens), P48145. GPR7-expressing cells, fluorescence antagonist assay. inhibition, % at 4.4 µM. hit rate 1.1% among 290,000. AID 1861, 2009; in the data active = inhibition above about 16%, passing the limit was not always enough;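 note: cells stimulated with the agonist NPW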
Target sequence (P48145 whole entry, looked up): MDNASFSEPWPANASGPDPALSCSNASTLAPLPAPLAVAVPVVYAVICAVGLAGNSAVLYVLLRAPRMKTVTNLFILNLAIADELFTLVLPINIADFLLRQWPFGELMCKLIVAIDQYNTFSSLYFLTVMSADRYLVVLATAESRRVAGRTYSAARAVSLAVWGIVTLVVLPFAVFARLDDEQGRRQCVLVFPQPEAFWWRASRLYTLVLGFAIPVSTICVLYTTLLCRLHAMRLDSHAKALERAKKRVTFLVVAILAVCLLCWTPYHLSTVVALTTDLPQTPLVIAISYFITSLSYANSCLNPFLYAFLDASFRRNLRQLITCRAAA
CHO parental Ca: ATP-evoked calcium signal inhibitors, parental CHO, primary screen, counter-screen for OX1R antagonist project, cell-based, fluorescence, Fluo-8 calcium dye; inhibition, % at 5.6 µM; parental CHO-K1, ATP-induced calcium, Fluo-8 fluorescence; hit rate 0.63% among 330,000;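 active = inhibition above that plate's mean sample inhibition plus 3 SD, cut at about 26% in these data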
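Test system: untransfected parental CHO cell line; also added: ATP stimulus; dosing: 5.6 µM, single dose; signal: calcium-sensitive Fluo-8 fluorescence; measure: percent inhibition of ATP-evoked calcium rise, normalized to controls; benchmarks: low control ATP plus DMSO, high control DMSO only; replication: one well per compound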
TRPML3 ag: human TRPML3 channel agonists, primary screen, cell-based, HEK293 TRPML3-YFP, Fluo-8 calcium fluorescence, 3 µM; AID 1448, 2008; hit rate 0.29% among 220,000; 100% = the carbachol control signal; activation, % at 3 µM;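 active = activation above its plate's cutoff, the mean activation of the plate's test wells plus 3 SD, cut at about 12% in these data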
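Material: TRPML3-YFP stable HEK293 cells | Dosing: One concentration, 3 µM nominal, 0.3% DMSO | Timing: 125 s total fluorescence read per well | Technique: Fluo-8 calcium dye fluorescence, ex 470-495, em 515-575 nm | Measure: Percent activation from peak-to-basal fluorescence ratio, scaled between DMSO and carbachol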
OX1R antag-2: antagonists of human orexin 1 receptor (OX1R) | OX1R-expressing cells, FRET antagonist read-out | inhibition, % at 6.6 µM | hit rate 1.8% among 330,000; in the data active = inhibition mostly above about 38%, no sharp cut-off; inactive = mostly below about 40%
zfTRPN1 agonist: zebrafish TRPN1 channel agonists, primary screen, cell-based, HEK293, calcium fluorescence; transient receptor potential cation channel N1 (TRPN1/NompC), Danio rerio; HEK293 zebrafish TRPN1-YFP, Fluo-8 calcium fluorescence; 100% = response to 87 µM carbachol; activation, % at 3 µM; hit rate 0.18% among 220,000; AID 1424, 2008;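 active = activation above its plate's cutoff, the mean activation of test wells on that plate plus 3 SD, cut at about 19% in these data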
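Material: zebrafish TRPN1-YFP in HEK293 cells. Doses: one dose of 3 µM, 0.3% DMSO. Incubation: dye 1 h 37 °C plus 30 min RT. Measured by: intracellular calcium fluorescence with Fluo-8.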
Hits are given with their value; i = inactive; nt = no result given. Compounds with a hit are over-represented: about 3.2% of the library has one in this group of screens.

SMILES	OX1R antag-1	GPR7 antagonist	CHO parental Ca	TRPML3 ag	OX1R antag-2	zfTRPN1 agonist
COc1ccc(CNCC(O)(c2ccc(Cl)cc2)c2ccc(Cl)cc2)cc1OC	i	i	i	i	i	i
O=[N+]([O-])c1c(Nc2ccccc2O)ccc2nonc12	i	i	i	i	58.5	i
N=c1c(C(=O)NCCN2CCOCC2)cc2c(=O)n3ccccc3nc2n1CCCN1CCOCC1	i	i	i	nt	69	nt
COc1ccc(NC(=O)C2=CN3CCS(=O)(=O)N=C3C=C2)c(OC)c1	i	nt	i	nt	i	nt
Cc1cc(C(=O)N/N=C/c2cc(Cl)cc([N+](=O)[O-])c2O)n[nH]1	i	i	i	i	66	i
CCc1ccc(C(=O)NCC2COc3ccccc3O2)o1 (centres undefined)	i	i	i	i	i	i
COc1ccc2cc(C(=O)C3CCCN(C(=O)/C=C/c4ccccn4)C3)ccc2c1 (centres undefined)	i	i	i	i	i	i
CC(C)CCC(C(=O)NC(C)c1ccccc1)C(=O)NC(C)c1ccccc1 (centres undefined)	i	i	i	nt	43	nt
COc1ccccc1-n1c(-c2ccccc2)c[n+]2c1CCc1ccccc1-2	i	28	i	i	i	i
CCCCN1C(=O)/C(=C2/Sc3ccc(OC)cc3N2CC)SC1=S	i	i	i	nt	i	nt
O=C(Nc1ccc(Cl)cc1Cl)c1cccc(N2C(=O)C=CC2=O)c1	i	nt	i	nt	i	nt
O=S(=O)(Nc1nc2ccccc2nc1NCc1ccco1)c1ccccc1	i	i	i	i	i	i
Cc1ccc(S(=O)(=O)N(C)C)cc1NC(=S)Nc1cccc2ccccc12	i	46.0	i	nt	i	nt
NC(=O)c1oc2ccccc2c1NC(=O)c1ccc([N+](=O)[O-])o1	i	i	i	nt	48	nt
COc1ccc(NCc2nnc(SCCN3CCCCC3)n2-c2ccc(C)cc2)cc1	i	i	i	i	i	i
COc1cc(C(=O)ON=C2C=C(C)C(=O)C(C)=C2)cc(OC)c1OC	i	i	i	i	75	i
Cc1cc(C(=O)Nn2c(C3CCCCC3)nc3ccccc3c2=O)ccc1[N+](=O)[O-]	i	i	i	i	i	i
CCOC(=O)c1c(/N=C/c2cc(OC)cc([N+](=O)[O-])c2O)sc(C)c1C	i	i	i	i	i	i
Cc1ccc2nc(N(CCCN(C)C)C(=O)CCc3ccccc3)sc2c1	i	i	i	i	i	i
O=C(C1CCCN(S(=O)(=O)c2cccc3nsnc23)C1)N1CCCCCC1 (centres undefined)	i	i	i	i	i	i
Cc1cc(C)c2c(N)c(C(=O)N/N=C/c3cccnc3)sc2n1	i	i	i	i	47	i
COC(=O)c1cc2c(C)cc3ccc(C)cn3c-2c1C(=O)OC	i	i	i	i	i	i
O=C(O)CCn1c(SCc2cccc3ccccc23)nc2ccccc21	i	i	i	i	68	i
Cc1ccc(-c2csc3nc(SCC(N)=O)n(Cc4ccccc4)c(=O)c23)cc1	i	i	i	i	i	i
Cc1ccc(NC(=O)C2C(c3ccccc3)C2(Cl)Cl)c(C)c1 (centres undefined)	i	i	i	i	76.8	i
SMILES	OX1R antag-1	GPR7 antagonist	CHO parental Ca	TRPML3 ag	OX1R antag-2	zfTRPN1 agonist
Cc1ccc(NC2=C(Cl)C(=O)c3ccccc3C2=O)cc1	i	i	i	i	i	i
CC(C)C(NS(=O)(=O)c1cccc2nsnc12)C(=O)NCc1ccco1 (centres undefined)	i	i	i	i	i	i
O=C(c1ccc2ccccc2c1)N1CCN(c2ccc([N+](=O)[O-])c(N3CCOCC3)c2)CC1	i	i	i	i	i	i
O=c1cc(CSc2nnc(-c3cccs3)n2Cc2ccccc2)nc2sc3ccccc3n12	i	29.7	51.7	i	i	i
O=C(Cc1ccccc1)NCC(=O)OCc1cccc([N+](=O)[O-])c1	i	i	i	nt	i	nt
COc1ccc(C)cc1S(=O)(=O)N1CCCC(C(=O)NC2CC2)C1 (centres undefined)	i	i	i	nt	i	nt
CN(C)c1ccc(NC(=O)/C=C/c2ccccc2Cl)cc1	i	i	i	i	64	i
CCCc1ncc(CN2CCCC(C(=O)Nc3ccc(-c4cccc(OC)c4)cc3)C2)cn1 (centres undefined)	i	i	i	nt	i	nt
COc1ccc(OC)c(CCNC(=O)c2cccc(NC(=O)C3=C(C)OCCS3)c2)c1	i	i	i	nt	41	nt
CN(C)c1ccc(/C=N/N(CCO)C2=NS(=O)(=O)c3ccccc32)cc1	48	i	53	nt	i	nt
O=C1CC(NS(=O)(=O)c2cccs2)CN1c1ccccc1 (centres undefined)	i	nt	i	nt	i	nt
CC(=O)OC[C@]12CC[C@H]3[C@@](C)(CC[C@H]4C(C)(C)CCC[C@]34C)[C@@H]1C[C@H](C1=CC(=O)O[C@H]1OC(C)=O)O2	51	nt	46	nt	i	nt
O=c1c2cccc3c2c(nn1CN1CCOCC1)-c1ccccc1-3	i	i	i	i	71	i
Nc1ccc2nc3c(=O)n(C4CCCCC4)c(=O)[nH]c3nc2c1	46.1	i	39.0	43.1	i	79.5
O=C(Nc1ccc(Cl)c(Cl)c1)C1CCN(C(=O)c2ccco2)CC1	i	nt	i	nt	i	nt
CN(Cc1ccccc1)C(=O)c1ccccc1Br	i	i	i	i	i	i
O=C(N/N=C/C=C\c1cccc([N+](=O)[O-])c1)c1cccnc1	i	i	i	i	36	i
Cc1c(C(=O)OCC(=O)Nc2ccc(N3CCOCC3)cc2)oc2ccccc12	i	nt	i	nt	i	nt
O=C(CSc1nc2ncc(Cl)cc2[nH]1)c1c[nH]c2ccccc12	i	i	i	i	i	i
O=C1C(=O)c2ccccc2C(O)=C1c1ccccc1F	i	i	i	i	46	i
CCCCc1[nH]c(=O)c(C#N)c2c1CSC(C)(C)C2	i	i	56	i	i	i
CN(CCc1ccccc1)C1CCCN(C(=O)Cn2cccn2)C1 (centres undefined)	i	i	i	nt	i	nt
CCc1ccc(N=Nc2ccc(O)c3[nH]cnc23)cc1	47	nt	i	nt	i	nt
CN(Cc1ccccc1)C(=O)CN1C(=O)c2ccccc2C1=O	i	i	i	nt	i	nt
